Experimental data from publication PMC8399557 (Journal of medicinal chemistry, 2020).

Tests used:
Format in all cases: physicochemical
[1] = Optical properties; conditions: for Abs (nm) / Em (nm) / Extinction Coefficient (cm^−1M^−1) / Stokes Shift (nm): in methanol; for Quantum yield (%, in Methanol): quinine bisulfate as the reference
[2] = Solvolytic stability of difluoro-dioxaborinins by 19F NMR in water/DMSO; conditions: for relative solvolytic stability (in words): comparison among Figure 2 / Table 1 compounds, 10% water/90% DMSO; for Stability (t1/2, h) 10% H2O/90% DMSO / Stability (t1/2, h) 90% H2O/10% DMSO: solvolysis half-life, 19F NMR, 25 °C; for Stability (t1/2, h) 10% H2O/90% DMSO: 10% H2O/90% DMSO (5.55 M H2O); for Stability (t1/2, h) 90% H2O/10% DMSO: 90% H2O/10% DMSO (50 M H2O); for Fold increase in stability (90% to 10% H2O): solvolysis in 5.5 M H2O vs. 50 M H2O; for times more resistant to solvolysis than 1: in 50 M H2O; for fold more rapid solvolysis than 5: determined in 5.55 M H2O
Summary of the method: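 Test compound was held in 10% or 90% aqueous DMSO, with aqueous portions in 1X PBS (pH 7.4, 10 mM), and 19F NMR spectra were integrated over time. The fraction of 19F on the test compound was taken as its integral divided by the sum of all fluoride integrals. Fractions versus time were fitted to P = exp(−k*t), and half-lives were derived from k.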

[3] = Water solubility judged by silica TLC with water as the mobile phase

In the case of `CC1=CC(C)=[O+][B-](F)(F)O1` [Compound 1, 2,2-Difluoro-4,6-dimethyl-2H-1λ^3,3,2λ^4-dioxaborinine], the “Abs (nm)” value [1] is reported as 279 nm, the “Em (nm)” value [1] is reported as 305 nm and the “Extinction Coefficient (cm^−1M^−1)” value [1] is reported as 9,180 cm^−1M^−1. The “Stokes Shift (nm)” value [1] was 26 nm, the “solvolysis in the absence of water” value ([2]; 100% DMSO) was “not observed” and the “fraction decomposed at 110 min (one F-18 half-life) post i.v. injection” value ([2]; assuming the in vitro solvolysis rate translates in vivo) was 37%. For the same compound, the “relative solvolytic stability (in words)” value [2] was “second most rapid difluoro-dioxaborinin to undergo aqueous solvolysis”, the “Stability (t1/2, h) 10% H2O/90% DMSO” value [2] was 7.63 ± 0.18 h and the “Stability (t1/2, h) 90% H2O/10% DMSO” value [2] was 2.73 ± 0.02 h. The “Fold increase in stability (90% to 10% H2O)” value [2] was 2.8 fold and the “water solubility (in words)” value [3] was “water solubility that allowed them to be resolved on silica TLC with water as the mobile phase”.
In the case of `CC1=[O+][B-](F)(F)OC(C)=C1C` [Compound 2, 2,2-Difluoro-4,5,6-trimethyl-2H-1λ^3,3,2λ^4-dioxaborinine], the “Abs (nm)” value [1] is reported as 303 nm, the “Em (nm)” value [1] is reported as 307 nm and the “Extinction Coefficient (cm^−1M^−1)” value [1] is reported as 12,200 cm^−1M^−1. The “Stokes Shift (nm)” value [1] was 4 nm, the “times more resistant to solvolysis than 1” value (“times more resistant” for short) [2] was 6.2 times and the “Stability (t1/2, h) 10% H2O/90% DMSO” value [2] was 53.9 ± 1.1 h. The “Stability (t1/2, h) 90% H2O/10% DMSO” value [2] was 17.1 ± 0.7 h, the “Fold increase in stability (90% to 10% H2O)” value [2] was 3.2 fold and the “water solubility (in words)” value [3] was “water solubility that allowed them to be resolved on silica TLC with water as the mobile phase”.
For `CCC1=C(C)O[B-](F)(F)[O+]=C1C` [Compound 3, 5-Ethyl-2,2-difluoro-4,6-dimethyl-2H-1λ^3,3,2λ^4-dioxaborinine], the “Abs (nm)” value [1] was 303 nm, the “Em (nm)” value [1] was 306 nm and the “Extinction Coefficient (cm^−1M^−1)” value [1] was 12,000 cm^−1M^−1. The “Stokes Shift (nm)” value [1] was 3 nm, the “times more resistant” value [2] was 5.6 times and the “Stability (t1/2, h) 10% H2O/90% DMSO” value [2] was 53.9 ± 1.5 h. The “Stability (t1/2, h) 90% H2O/10% DMSO” value [2] was 15.2 ± 0.5 h, the “Fold increase in stability (90% to 10% H2O)” value [2] was 3.5 fold and the “water solubility (in words)” value [3] was “water solubility that allowed them to be resolved on silica TLC with water as the mobile phase”.
For `CCOC(=O)CCC1=C(C)O[B-](F)(F)[O+]=C1C` [Compound 6, Ethyl 3-(2,2-difluoro-4,6-dimethyl-2H-1λ^3,3,2λ^4-dioxaborinin-5-yl)propanoate], the “Abs (nm)” value [1] was 301 nm, the “Em (nm)” value [1] was 307 nm and the “Extinction Coefficient (cm^−1M^−1)” value [1] was 12,600 cm^−1M^−1. The “Stokes Shift (nm)” value [1] was 6 nm, the “times more resistant” value [2] was 1.9 times and the “Stability (t1/2, h) 10% H2O/90% DMSO” value [2] was 24.6 ± 0.5 h. The “Stability (t1/2, h) 90% H2O/10% DMSO” value [2] was 5.19 ± 0.15 h, the “Fold increase in stability (90% to 10% H2O)” value [2] was 4.7 fold and the “water solubility (in words)” value [3] was “water solubility that allowed them to be resolved on silica TLC with water as the mobile phase”.
With `COc1cc(/C=C/C2=CC(/C=C/c3ccc(OC(=O)c4c(F)cc(F)cc4F)c(OC)c3)=[O+][B-](F)(F)O2)ccc1OC(=O)c1c(F)cc(F)cc1F` [Compound 9, ((1E,1′E)-(2,2-difluoro-2H-1λ^3,3,2λ^4-dioxaborinine-4,6-diyl)bis(ethene-2,1-diyl))bis(2-methoxy-4,1-phenylene) bis(2,4,6-trifluorobenzoate)] the “Abs (nm)” value [1] was 430 nm, the “Em (nm)” value [1] was 512 nm and the “Extinction Coefficient (cm^−1M^−1)” value [1] was 50,800 cm^−1M^−1. The “Stokes Shift (nm)” value [1] was 82 nm, the “Quantum yield (%, in Methanol)” value [1] was 3.0% and the “fold more rapid solvolysis than 5” value [2] was 33 fold. The “Stability (t1/2, h) 10% H2O/90% DMSO” value [2] was 11.9 ± 0.4 h.
In the case of `COc1cc(/C=C/C2=CC(/C=C/c3ccc(OC(=O)CCN4C(=O)C=CC4=O)c(OC)c3)=[O+][B-](F)(F)O2)ccc1OC(=O)CCN1C(=O)C=CC1=O` [Compound 10, ((1E,1′E)-(2,2-difluoro-2H-1λ^3,3,2λ^4-dioxaborinine-4,6-diyl)bis(ethene-2,1-diyl))bis(2-methoxy-4,1-phenylene) bis(3-(2,5-dioxo-2,5-dihydro-1H-pyrrol-1-yl)propanoate)], the “Abs (nm)” value [1] is reported as 434 nm, the “Em (nm)” value [1] is reported as 509 nm and the “Extinction Coefficient (cm^−1M^−1)” value [1] is reported as 54,000 cm^−1M^−1. For the same compound, the “Stokes Shift (nm)” value [1] was 75 nm, the “Quantum yield (%, in Methanol)” value [1] was 3.1% and the “fold more rapid solvolysis than 5” value [2] was 24 fold. For the same compound, the “Stability (t1/2, h) 10% H2O/90% DMSO” value [2] was 16.0 ± 0.2 h.
With `CC1=CC(c2ccccc2)=[O+][B-](F)(F)O1` [Compound 14, 2,2-Difluoro-4-methyl-6-phenyl-2H-1λ^3,3,2λ^4-dioxaborinine] the “Abs (nm)” value [1] was 325 nm, the “Em (nm)” value [1] was 328 nm and the “Extinction Coefficient (cm^−1M^−1)” value [1] was 19,800 cm^−1M^−1. The “Stokes Shift (nm)” value [1] was 3 nm, the “solvolysis half-life compared with F-18 nuclear decay half-life” value ([2]; Table 1 conditions) was > 1.83 h and the “relative solvolytic stability (in words)” value [2] was “least stable”. The “Stability (t1/2, h) 10% H2O/90% DMSO” value [2] was 4.46 ± 0.05 h.
For `CC1=C2CCCCC2=[O+][B-](F)(F)O1` [Compound 15, 2,2-Difluoro-4-methyl-5,6,7,8-tetrahydro-2H-1λ^3,2λ^4-benzo[e][1,3,2]dioxaborinine], the “Abs (nm)” value [1] was 303 nm, the “Em (nm)” value [1] was 307 nm and the “Extinction Coefficient (cm^−1M^−1)” value [1] was 12,000 cm^−1M^−1. For the same compound, the “Stokes Shift (nm)” value [1] was 4 nm, the “times more resistant” value [2] was 2.5 times and the “Stability (t1/2, h) 10% H2O/90% DMSO” value [2] was 33.7 ± 1.1 h. For the same compound, the “Stability (t1/2, h) 90% H2O/10% DMSO” value [2] was 6.75 ± 0.19 h, the “Fold increase in stability (90% to 10% H2O)” value [2] was 5.0 fold and the “water solubility (in words)” value [3] was “water solubility that allowed them to be resolved on silica TLC with water as the mobile phase”.
